Consider 9 compounds from ChEMBL document CHEMBL2093137, “WHO-TDR NTD Screening”.

Data set [1] deals with Schistosoma mansoni. As to the kind of experiment: (§1) WHO-TDR: Schistosomiasis. The format is functional. The arrangement: concentration or dose not given beside the values. In a few lines:
(§2)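 Larval and/or adult Schistosoma mansoni (Puerto Rican strain) were tested whole against 10,000 diverse compounds from Life Chemicals. The procedure was a previously published standard one, using a reference drug as positive control. Results are expressed as percent inhibition and IC50.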

Data set [2] deals with Onchocerca lienalis. As to the kind of experiment: (§3) WHO-TDR: Onchocerciasis. The class given is functional, organism-based. The method, boiled down:
(§4)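 Onchocerca ochengi or Onchocerca lienalis, animal pathogens used as surrogates for the human parasite, were screened as whole microfilariae against a 10,000-compound diverse library from Life Chemicals. The reported measures of activity are percent inhibition and IC50.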

The next data set has as its system Trypanosoma cruzi. The data set can be described thus: WHO-TDR: Chagas disease. The class given is functional, organism-based, Homo sapiens. As to conditions: MRC5. In a few lines: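 Each IC50 reflects antiparasitic potency against intracellular amastigotes of Trypanosoma cruzi Tulahuen CL2 beta-galactosidase strain. These were cultured in MRC-5SV2 human lung fibroblasts and exposed to a 10,000-compound diverse Life Chemicals library screened according to published standard procedures with a reference drug as positive control.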

Data set [3] deals with Trypanosoma brucei brucei. The data set can be described thus: WHO-TDR: Human African Trypanosomiasis (HAT). Particulars: Squib-427. The format is functional, organism-based. The method, boiled down:
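Whole-organism screen of a 10,000-compound diverse library from Life Chemicals, filtered for drug-likeness and reactive groups, against bloodstream forms of Trypanosoma brucei Squib 427 strain. The assay followed previously published standard procedures, with reference drugs as positive controls. Antiparasitic potency is reported as IC50.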

Data set [4] in a line: WHO-TDR: Cytotoxicity. The class given is toxicity, cell-based. Particulars: human, MRC5 cells.
In a further data set the test system is Plasmodium falciparum K1. The data set can be described thus: WHO-TDR: Malaria. The class given is functional, organism-based, Homo sapiens. As to conditions: Erythrocyte. The method, boiled down:
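Whole-organism screen of a 10,000-compound diverse library from Life Chemicals, filtered for drug-likeness and reactive groups, against intra-erythrocytic Plasmodium falciparum K1 strain in human red blood cells. The assay followed previously published standard procedures, with a reference drug as positive control. Antiplasmodial potency is reported as IC50.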

The subject of a further data set is Leishmania infantum. The data set can be described thus: WHO-TDR: Leishmaniasis. The class given is functional, organism-based, Mus musculus. As to conditions: Macrophage. In a few lines: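 Whole-organism screen of a 10,000-compound diverse library from Life Chemicals, filtered for drug-likeness and reactive groups, against intracellular amastigotes of Leishmania infantum MHOM/MA(BE)/67 in murine peritoneal macrophage host cells. The assay followed previously published standard procedures, with a reference drug as positive control. Antiparasitic potency is reported as IC50.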

Data set [5] has as its system Brugia malayi. The data set can be described thus: (§5) WHO-TDR: Lymphatic Filariasis. The format is functional. The arrangement: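 tested at 10 µM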. In a few lines:
(§6)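 Percent inhibition and IC50 describe activity against Brugia malayi microfilariae in a whole-organism screen. The screen used previously published standard procedures with reference drugs as positive controls. Compounds came from a diverse Life Chemicals library of 10,000, filtered for drug-likeness and reactive groups.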

The subject of data set [6] is Onchocerca lienalis. The data set is described as §3. The format is functional. The arrangement: concentration or dose not given beside the values. The method, boiled down:
as §4

Data set [7] has as its system Brugia malayi. The description is as §5. The class given is functional. The arrangement: concentration or dose not given beside the values. In a few lines:
as §6
This is another data set of the same source.

Data set [8] concerns Brugia malayi. The description is as §5. The format is functional, organism-based. The method, boiled down:
as §6

Data set [9] has as its system Brugia malayi. The data set is described as §5. The format is functional, organism-based. The method, boiled down:
as §6
The source holds these as a separate data set.

Data set [10] concerns Schistosoma mansoni. The data set is described as §1. The class given is functional, organism-based. In a few lines:
as §2

In brackets after ≈: the same amount, converted by molar mass.

Turning to `CCn1nnc2c(N3CCN(C(c4ccccc4)c4ccccc4)CC3)ncnc21`, the “% Inhibition” value with Schistosoma mansoni [1] is reported as 0%; with Brugia malayi [5] it was 0%; in the data set on Onchocerca lienalis [6], 100%. Besides, the half-inhibitory concentration (IC50) in the data set with Onchocerca lienalis [2] is 1.48 µg/mL (≈ 3.7 µM); in the data set with Trypanosoma cruzi, 3.62 µg/mL (≈ 9.06 µM); in data set [3] it was 3.83 µg/mL (≈ 9.6 µM); in [4], above 12 µg/mL; in the data set with Plasmodium falciparum K1 it was above 12 µg/mL; with Leishmania infantum, above 12 µg/mL.

With `O=C(Nc1nc2c(s1)CSc1ccccc1-2)C1COc2ccccc2O1` (centres undefined), the “% Inhibition” value in the data set with Schistosoma mansoni [1] stood at 100%; in the data set on Brugia malayi [7], 0%; in the data set with Brugia malayi [5], 33.33%; with Onchocerca lienalis [6] it was 100%. Also, the IC50 was found to be 1.42 µg/mL (≈ 3.71 µM) in the data set with Onchocerca lienalis [2]; 0.502 µg/mL (≈ 1.31 µM) with Trypanosoma cruzi; 0.367 µg/mL (≈ 0.96 µM) in data set [3]; 2.62 µg/mL (≈ 6.86 µM) in data set [4]; 4.75 µg/mL (≈ 12.4 µM) in the data set on Plasmodium falciparum K1; 0.782 µg/mL (≈ 2.04 µM) with Leishmania infantum.

With `O=C(COc1cccc2c1CCN(Cc1ccccc1F)C2=O)N1CCC(Cc2ccccc2)CC1`, the IC50 in the data set with Brugia malayi [8] worked out at 4.95 µM; in the data set with Trypanosoma cruzi, 0.557 µg/mL (≈ 1.14 µM); in data set [3], 0.473 µg/mL (≈ 0.971 µM); in data set [4] it was 4.56 µg/mL (≈ 9.37 µM); in the data set with Plasmodium falciparum K1 it was 4.54 µg/mL (≈ 9.33 µM); in the data set on Leishmania infantum, 4.73 µg/mL (≈ 9.71 µM). Also, in the data set on Brugia malayi [9], the IC50 was found to be 5.19 µM. For the same compound, the “% Inhibition” value in the data set on Schistosoma mansoni [1] is listed as 0%; in the data set with Brugia malayi [7], 100%; in the data set with Brugia malayi [5], 100%; in the data set with Onchocerca lienalis [6], 0%.

On to `CCOC(=O)c1ccc(NC(=O)CSc2nnc(NC(=O)C34CC5CC(CC(C5)C3)C4)s2)cc1`, for which the IC50 in the data set with Brugia malayi [8] is 7.07 µM; with Trypanosoma cruzi, above 15 µg/mL; in data set [3], above 15 µg/mL; in data set [4], above 15 µg/mL; in the data set with Plasmodium falciparum K1, above 15 µg/mL; in the data set on Leishmania infantum it was above 15 µg/mL. In the data set with Brugia malayi [9], this compound came in with an IC50 of 5.95 µM. Further, the “% Inhibition” value in the data set with Schistosoma mansoni [1] is 0%; with Brugia malayi [7] it was 100%; in the data set on Brugia malayi [5], 100%; in the data set on Onchocerca lienalis [6], 40%.

In the case of `CC(C)N1CCc2c(sc(NC(=O)c3cc4c(ccc5ccccc54)oc3=O)c2C(N)=O)C1`, the IC50 was found to be 0.53 µM in the data set on Brugia malayi [8]; 0.149 µg/mL (≈ 0.323 µM) with Trypanosoma cruzi; 0.478 µg/mL (≈ 1.04 µM) in data set [3]; 0.416 µg/mL (≈ 0.901 µM) in data set [4]; 0.572 µg/mL (≈ 1.24 µM) with Plasmodium falciparum K1; 0.484 µg/mL (≈ 1.05 µM) in the data set on Leishmania infantum. The compound also yielded an IC50 with Brugia malayi [9] of 0.53 µM. Also, the “% Inhibition” value is reported as 0% in the data set with Schistosoma mansoni [1], 100% with Brugia malayi [7], 100% in the data set on Brugia malayi [5] and -1% in the data set on Onchocerca lienalis [6].

For the compound `CCOC(=O)N1CCc2c(sc(NC(=O)c3nc4ccccc4s3)c2C(N)=O)C1`, the “% Inhibition” value in the data set on Schistosoma mansoni [1] and with Onchocerca lienalis [6] was 100% throughout. The IC50 worked out at 1.75 µg/mL (≈ 4.06 µM) in the data set with Onchocerca lienalis [2]; 6.7 µM in the data set with Schistosoma mansoni [10]; 1.52 µg/mL (≈ 3.54 µM) with Trypanosoma cruzi; 4.18 µg/mL (≈ 9.71 µM) in [3]; 4.58 µg/mL (≈ 10.6 µM) in [4]; 0.746 µg/mL (≈ 1.73 µM) with Plasmodium falciparum K1. Also, it took 4.18 µg/mL (≈ 9.71 µM) to reach half-maximal inhibition with Leishmania infantum (IC50).

Regarding `Cc1ccc(S(=O)(=O)Nc2ccccc2C(=O)Nc2nc3c(s2)Cc2ccccc2-3)cc1`, the IC50 was 1.18 µM in the data set with Brugia malayi [8]; 4.98 µg/mL (≈ 10.8 µM) in the data set with Trypanosoma cruzi; 3.6 µg/mL (≈ 7.79 µM) in [3]; 2.51 µg/mL (≈ 5.44 µM) in data set [4]; above 13.8 µg/mL in the data set on Plasmodium falciparum K1; 4.48 µg/mL (≈ 9.71 µM) with Leishmania infantum. The “% Inhibition” value worked out at 0% with Schistosoma mansoni [1], 100% in the data set with Brugia malayi [7], 25% in the data set with Brugia malayi [5] and 0% in the data set with Onchocerca lienalis [6].

On to `O=C(Nc1nc(-c2ccccn2)cs1)c1ccc(Cl)s1`, for which the IC50 in the data set on Onchocerca lienalis [2] was 0.344 µg/mL (≈ 1.07 µM); with Trypanosoma cruzi, below 0.0965 µg/mL; in data set [3] it was 0.309 µg/mL (≈ 0.96 µM); in data set [4], 4.39 µg/mL (≈ 13.6 µM); in the data set on Plasmodium falciparum K1, 0.564 µg/mL (≈ 1.75 µM); in the data set with Leishmania infantum it was 1.9 µg/mL (≈ 5.9 µM). In addition, the “% Inhibition” value in the data set on Onchocerca lienalis [6] turned out to be 100%.

As to `Cc1cccc(-n2nc3c(c2NC(=O)Nc2cccc(Cl)c2)CSC3)c1`, the IC50 is 0.26 µM in the data set on Brugia malayi [8]; 9.48 µg/mL (≈ 24.6 µM) in the data set with Trypanosoma cruzi; above 11.5 µg/mL in [3]; above 11.5 µg/mL in [4]; above 11.5 µg/mL in the data set on Plasmodium falciparum K1; 3.74 µg/mL (≈ 9.71 µM) in the data set with Leishmania infantum. In the data set on Brugia malayi [9], the IC50 is 1.77 µM. Besides, the “% Inhibition” value with Schistosoma mansoni [1] was 25%; in the data set on Brugia malayi [7] it was 100%; in the data set with Brugia malayi [5], 100%; in the data set on Onchocerca lienalis [6], 33.34%.
